Test results reported in paper PMC4756412 (Journal of pharmaceutical sciences, 2016).
“Also recorded” adds a separate entry of the source. Bridge positions count the residues as written; N and C are the ends. Peptide text beside a SMILES is read from it.

Columns and labels:
blood-brain barrier [1] = test: MRI of Gd-DTPA brain deposition after i.v. peptide; type: in vivo, Balb/c mice
blood-brain barrier [2] = test: NIRF imaging of IRdye800cw-PEG and R800 brain deposition; type: in vivo, mice; conditions: 0.01 mmol/kg peptide i.v., ex vivo brain-to-plasma fluorescence ratio
How it was run: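 Mice received test compound 0.010 mmol/kg or PBS i.v. After 5 min, IRDye 800CW PEG (~25 kDa, 0.01 μmol/kg) and R800 (P-gp substrate, 0.032 μmol/kg) were given i.v. Mice were killed by cardiac perfusion of 10% formaldehyde 20 min after treatment. Brains were imaged ex vivo by near-infrared scanner, and ROI fluorescence per unit tissue was divided by fluorescence per μL blood at the same time point.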

MDCK-II cell monolayers [3] = test: Inhibition of junction resealing in MDCK cell monolayers; type: cell-based, canine; conditions: peptide 1.0 mM apical and basolateral, TEER, 5- and 6-h time points
blood-brain barrier [4] = test: In-situ rat brain perfusion, 14C-mannitol brain delivery; type: in vivo, Sprague-Dawley rats; conditions: peptide 1.0 mM, 240-s perfusion, then 240-s 14C-mannitol
How it was run: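 Sprague-Dawley rats were anaesthetised i.p. with ketamine 100 mg/kg plus xylazine 5 mg/kg. Perfusion via a left common carotid cannula at 5.0 mL/min began right after cardiac puncture: 20-s saline, 240-s test compound (1.0 mM) or vehicle, 240-s ¹⁴C-mannitol, then 5-s saline wash. Perfusate was filter-sterilised and oxygenated (95% air/5% CO₂, 37 °C). Rectal temperature was held at 36.5 ± 0.5 °C.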

MDCK-II cell monolayers [5] = test: Direct junction modulation of intact MDCK cell monolayers; type: cell-based, canine; conditions: peptide 1.0 mM, Ca2+-sufficient buffer, 7- and 8-h time points
How it was run: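 MDCK-II cells were seeded at 75,000 cells/well on 0.4 μm polyester Transwell membranes and grown 5–8 days, with starting TEER of 280–320 ohm.cm². Monolayers were washed in HBSS (25 mM glucose, 2 mM CaCl₂, 0.75 mM MgSO₄, 10 mM HEPES), with no Ca²⁺-free step. They were then exposed apically and basolaterally to test compound (1.0 mM) or none, and TEER was read hourly for 6–8 h by voltohmmeter.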

[6] = Peptide stability in rat plasma; type: in vitro ADME; conditions: rat plasma (NaHeparin)
How it was run: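 Test compound in DMSO was spiked into heparinised rat plasma (final DMSO 0.6%) and shaken at 50 rpm at 37 °C for up to 8 or 72 h, about 2–3 half-lives. Samples were deproteinised with ACN:H₂O:EtOAc (6:1:1) and centrifuged at 17226 g. Remaining peptide was quantified by LC-MS/MS against a peptide internal standard, and half-life was calculated.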

blood-brain barrier [7] = conditions: completely reversed by 4 h following treatment; cited from earlier work
[8] = 0.01 mmol/kg i.v., AUC over 42 min, posterior, midbrain, anterior
[9] = 0.001, 0.0032, 0.01 mmol/kg i.v., 42-min session

| Compound | Gd-DTPA enhancement after 1-h peptide pretreatment (blood-brain barrier [1]; [8]) | Gd-DTPA enhancement after 2-h peptide pretreatment (blood-brain barrier [1]; [8]) | maximum enhancement of Gd-DTPA compared to background at 0 time point (blood-brain barrier [1]; 0.010 mmol/kg i.v., posterior region, Gd-DTPA 0.4 mmol/kg, 42-min MRI session) | duration of BBB modulation (Gd-DTPA) (blood-brain barrier [1]; 0.01 mmol/kg i.v., various pretreatment times, MRI) [h] | AUC of Gd-DTPA deposition vs vehicle, anterior region (blood-brain barrier [1]; [9]) | AUC of Gd-DTPA deposition vs vehicle, midbrain (blood-brain barrier [1]; [9]) | AUC of Gd-DTPA deposition vs vehicle, posterior region (blood-brain barrier [1]; [9]) | increase in brain delivery of Gd-DTPA (blood-brain barrier [1]; following peptide treatment) | brain deposition of IRdye800cw-PEG, 5-min pretreatment (blood-brain barrier [2]) | inhibition of junction resealing compared to HBSS (MDCK-II cell monolayers [3]) | passage of 14C-mannitol into rat brain compared to vehicle (blood-brain barrier [4]) | lowering of TEER of intact monolayers compared to HBSS (MDCK-II cell monolayers [5]) | half-life [6] [h] | duration for which BBB modulation was observed (blood-brain barrier [7]) [h] |
| --- | --- | --- | --- | --- | --- | --- | --- | --- | --- | --- | --- | --- | --- | --- |
| CC(=O)N[C@@H](CO)C(=O)N[C@@H](Cc1c[nH]cn1)C(=O)N[C@@H](C)C(=O)N[C@H](C(=O)N[C@@H](C)C(=O)N[C@@H](CO)C(N)=O)C(C)C [HAV4] (Ac-SHAVAS-NH2) | did not produce any Gd-DTPA enhancement | did not produce any Gd-DTPA enhancement | up to fivefold | < 1 | significantly higher than those of the vehicle group at all peptide doses examined | only treatment with 0.01 mmol/kg showed significant enhancement compared to vehicle | significantly higher than those of the vehicle group at all peptide doses examined | 3-4 fold | higher than in saline-treated controls | significantly inhibited the resealing; also recorded: inhibited the junction resealing | significantly enhanced | lowered the TEER values significantly | 2.4 | – |
| Ac-CDTPPVC-NH2 (disulfide 1-7 (inferred); SMILES CC(=O)N[C@H]1CSSC[C@@H](C(N)=O)NC(=O)[C@H](C(C)C)NC(=O)[C@@H]2CCCN2C(=O)[C@@H]2CCCN2C(=O)[C@H]([C@@H](C)O)NC(=O)[C@H](CC(=O)O)NC1=O) [ADTC5] | – | – | – | – | – | – | – | – | – | – | – | – | – | 2 |
